The values that follow come from ChEMBL document CHEMBL1138797, “6-azapyrimidine-2'-deoxy-4'-thionucleosides: antiviral agents against TK+ and TK- HSV and VZV strains” (J Med Chem, 2004).

In brackets after ≈: the same amount, converted by molar mass. Some results are limits rather than exact numbers.

Data set [1] relates to E6SM. As to the kind of experiment: Effective concentration required to reduce HSV-2 strain G virus plaque formation by 50% in E6SM Cell Culture. Format: functional, cell-based. To be noted: Homo sapiens. The method in brief:
(§1)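 Confluent E6SM cell cultures in microtiter trays were infected with 20 PFU for a 1 h adsorption period, then washed free of residual virus and incubated with serial compound dilutions (400, 200, 100, ... μg/mL). Plaque formation was read when cytopathicity was complete in virus controls. […] The TK-deficient HSV-1 line refers to HSV-1/TK⁻ ACVʳ.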

Data set [2] in a line: Cytotoxic concentration required to reduce HEL cell growth by 50%. Format: cell-based. The note with it: human, HEL cells.
The test system of data set [3] is HEL. As to the kind of experiment: Effective concentration required to reduce CMV davis strain virus plaque formation by 50% in HEL cell culture. To be noted: Homo sapiens. The format is functional, cell-based, Cytomegalovirus. In a few lines:
(§2)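 Plaque-reduction assay in confluent HEL cell cultures. After 1 h adsorption of a 20 PFU virus input, residual virus was removed and cells were incubated with graded compound concentrations. Plaques were scored once cytopathicity was complete in untreated infected controls. […] The TK-deficient VZV line refers to strain YS/R.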

Data set [4] relates to HEL. As to the kind of experiment: Effective concentration required to reduce […] (thymidine kinase deficient) VZV strain YS/R virus plaque formation by 50% in HEL cell culture. The format is functional, cell-based, Human alphaherpesvirus 3. The note with it: Homo sapiens.
The test system of data set [5] is HEL. As to the kind of experiment: Effective concentration required to reduce TK+ (thymidine kinase presence) VZV strain OKA virus plaque formation by 50% in HEL cell culture. Format: functional, cell-based, Human alphaherpesvirus 3. To be noted: Homo sapiens.
Data set [6] relates to E6SM. The experiment in a line: Effective concentration required to reduce HSV-1 strain KOS ACV virus plaque formation by 50% in E6SM Cell Culture. Format: functional, cell-based. The note with it: Homo sapiens. The method in brief: as §1
Data set [7] has as its system E6SM. The experiment in a line: Effective concentration required to reduce HSV-1 strain KOS virus plaque formation by 50% in E6SM Cell Culture. The format is functional, cell-based. The note with it: Homo sapiens. The method in brief:
as §1

The subject of data set [8] is E6SM. As to the kind of experiment: Effective concentration required to reduce vaccinia virus plaque formation by 50% in E6SM Cell Culture. Format: functional, cell-based. The note with it: Homo sapiens. In a few lines:
as §1

Data set [9] is described as follows: Minimum cytotoxic concentration that causes microscopically detectable alteration of cell morphology in HEL cell culture. The note with it: human, HEL cells. The format is cell-based.
Data set [10] has as its system HEL. The experiment in a line: Effective concentration required to reduce […] (thymidine kinase deficient) VZV strain 07/1 virus plaque formation by 50% in HEL cell culture. The format is functional, cell-based, Human alphaherpesvirus 3. The note with it: Homo sapiens.
In data set [11] the test system is E6SM. The experiment in a line: Minimum cytotoxic concentration that caused a microscopically detectable alteration of cell morphology in E6SM Cell Culture. Format: functional. The note with it: Homo sapiens.
Data set [12] deals with HEL. The experiment in a line: Effective concentration required to reduce TK+ (thymidine kinase presence) VZV strain YS virus plaque formation by 50% in HEL cell culture. Format: functional, cell-based, Human alphaherpesvirus 3. The note with it: Homo sapiens.
Data set [13] relates to HEL. The experiment in a line: Effective concentration required to reduce CMV AD169 strain virus plaque formation by 50% in HEL cell culture. The format is functional, cell-based, Cytomegalovirus. To be noted: Homo sapiens. In a few lines: as §2
Data set [14] concerns HEL. The experiment in a line: Effective concentration required to reduce […] (thymidine kinase deficient) VZV strain YS/R virus plaque formation by 50% in HEL cell culture; No complete inhibition. Format: functional, cell-based, Human alphaherpesvirus 3. The note with it: Homo sapiens. In a few lines:
as §2

`Cc1nn([C@H]2C[C@H](O)[C@@H](CO)S2)c(=O)nc1N`: the concentration giving a half-maximal response (EC50) in the data set on E6SM [1] was 24 µg/mL (≈ 92.9 µM); in the data set on HEL [3], above 40 µM; in the data set on HEL [4], above 40 µM; in the data set on HEL [5], above 40 µM; in the data set on E6SM [6], 120 µg/mL (≈ 465 µM); in the data set with E6SM [7], 24 µg/mL (≈ 92.9 µM). Further, the 50% effective concentration (EC50) in the data set on E6SM [8] was 24 µg/mL (≈ 92.9 µM); with HEL [10] it was above 40 µM; in the data set with HEL [12], above 40 µM; with HEL [13] it was above 40 µM. The same compound showed a cytotoxic concentration (CC50) in data set [2] above 40 µM. Further, the MCC in [9] was above 40 µM; in the data set on E6SM [11], above 200 µg/mL.
On to `Cc1nn([C@H]2C[C@H](O)[C@@H](CO)S2)c(=O)nc1O`, for which the EC50 in the data set with HEL [14] was at least 5 µM; with E6SM [1] it was 3.2 µg/mL (≈ 12.3 µM); with HEL [3], above 200 µM; in the data set on HEL [5], 2.5 µM; in the data set with E6SM [6] it was 18 µg/mL (≈ 69.4 µM); with E6SM [7] it was 1.3 µg/mL (≈ 5.01 µM). Further, the concentration giving a half-maximal response (EC50) was 2.2 µg/mL (≈ 8.48 µM) in the data set with E6SM [8], 14 µM in the data set with HEL [10], 4.1 µM in the data set on HEL [12] and above 200 µM in the data set with HEL [13]. In data set [2], this compound registered a CC50 of 166 µM. Also, the MCC in [9] is above 200 µM; in the data set on E6SM [11] it was above 200 µg/mL.
Regarding `CCCc1nn([C@H]2C[C@H](O)[C@@H](CO)S2)c(=O)[nH]c1=O`, the EC50 is above 200 µg/mL in the data set on E6SM [1]; above 40 µM in the data set on HEL [3]; above 40 µM in the data set on HEL [4]; above 40 µM in the data set on HEL [5]; 120 µg/mL (≈ 418 µM) in the data set with E6SM [6]; above 200 µg/mL with E6SM [7]. Further, the EC50 in the data set on E6SM [8] was above 200 µg/mL; in the data set with HEL [10] it was above 40 µM; in the data set on HEL [12] it was above 40 µM; with HEL [13] it was above 40 µM. The compound further had a CC50 in [2] above 40 µM. For the same compound, the MCC in data set [9] is above 40 µM; in the data set with E6SM [11] it was above 200 µg/mL.
In the case of `Cc1nn([C@H]2C[C@H](O)[C@@H](CO)S2)c(=O)[nH]c1=S`, the 50% effective concentration (EC50) in the data set on E6SM [1] is 120 µg/mL (≈ 436 µM); with HEL [3], above 40 µM; with HEL [4] it was above 40 µM; with HEL [5], above 40 µM; in the data set with E6SM [6], 120 µg/mL (≈ 436 µM); in the data set on E6SM [7], 120 µg/mL (≈ 436 µM). Besides, the EC50 is 120 µg/mL (≈ 436 µM) in the data set with E6SM [8], above 40 µM with HEL [10], above 40 µM in the data set with HEL [12] and above 40 µM with HEL [13]. In [2], this compound showed a CC50 above 40 µM. In addition, the figures for the MCC (in [9]; in the data set with E6SM [11]) were above 40 µM and above 200 µg/mL, respectively.
Take `CCc1nn([C@H]2C[C@H](O)[C@@H](CO)S2)c(=O)nc1O`: the EC50 was above 200 µg/mL in the data set with E6SM [1]; above 40 µM in the data set with HEL [3]; above 40 µM in the data set on HEL [4]; above 40 µM in the data set on HEL [5]; above 200 µg/mL in the data set with E6SM [6]; 120 µg/mL (≈ 439 µM) in the data set with E6SM [7]. Also, the EC50 is above 200 µg/mL with E6SM [8], above 40 µM with HEL [10], above 40 µM with HEL [12] and above 40 µM in the data set with HEL [13]. Further, the MCC in data set [9] is above 40 µM; in the data set with E6SM [11] it was above 200 µg/mL.
As to `CC(=O)OC[C@H]1S[C@@H](n2nc(C)c(=S)[nH]c2=O)C[C@@H]1OC(C)=O`, the EC50 is above 8 µg/mL in the data set with E6SM [1]; above 40 µM in the data set on HEL [3]; above 40 µM with HEL [4]; above 40 µM in the data set with HEL [5]; above 8 µg/mL in the data set on E6SM [6]; above 8 µg/mL in the data set with E6SM [7]. Moreover, the EC50 in the data set with E6SM [8] is above 8 µg/mL; in the data set on HEL [10] it was above 40 µM; in the data set with HEL [12] it was above 40 µM; with HEL [13], above 40 µM. Moreover, the cytotoxic concentration (CC50) in data set [2] is above 40 µM. Besides, the MCC in [9] is above 40 µM; in the data set on E6SM [11], at least 40 µg/mL.
As to `Nc1nc2c(ncn2COCCO)c(=O)[nH]1` [ACYCLOVIR], the EC50 is 0.07 µg/mL (≈ 0.311 µM) in the data set with E6SM [1]; above 400 µM with HEL [3]; 48 µg/mL (≈ 213 µM) in the data set on E6SM [6]; 0.07 µg/mL (≈ 0.311 µM) in the data set on E6SM [7]; 0.38 µg/mL (≈ 1.69 µM) in the data set on E6SM [8]; above 200 µM in the data set with HEL [13]. In the data set with E6SM [11], this compound returned an MCC above 400 µg/mL.
For `O=c1[nH]c(=O)n([C@H]2C[C@H](O)[C@@H](CO)O2)cc1/C=C/Br` [BRIVUDINE], the half-maximal effective concentration (EC50) with E6SM [1] was 80 µg/mL (≈ 240 µM); with HEL [3], above 400 µM; in the data set on HEL [4], 56 µM; in the data set on HEL [5], 0.003 µM; in the data set with E6SM [6], 16 µg/mL (≈ 48 µM); in the data set on E6SM [7], 0.01 µg/mL (≈ 0.03 µM). In addition, the EC50 is above 400 µg/mL with E6SM [8], 29 µM in the data set with HEL [10], 0.003 µM in the data set on HEL [12] and above 150 µM with HEL [13]. Moreover, the MCC in the data set on E6SM [11] is above 400 µg/mL.
With `Nc1nc2c(ncn2COC(CO)CO)c(=O)[nH]1` [GANCICLOVIR], the EC50 was 0.003 µg/mL (≈ 0.0118 µM) in the data set with E6SM [1]; 1.5 µM in the data set on HEL [3]; 2.4 µg/mL (≈ 9.4 µM) in the data set on E6SM [6]; 0.004 µg/mL (≈ 0.0157 µM) in the data set with E6SM [7]; above 100 µg/mL in the data set with E6SM [8]; 0.5 µM in the data set with HEL [13]. In addition, the CC50 in data set [2] is above 150 µM. Besides, the MCC is above 150 µM in [9] and above 100 µg/mL in the data set on E6SM [11].

As a reminder, the EC50 is the concentration that produces a half-maximal response. Low readings indicate a more potent agent, high ones a less potent agent. Broadly, the CC50 is the concentration at which the toxic effect on the cells reaches its halfway point.
